Experiments:
EMT6 = assay: Cytotoxicity against mouse EMT6 cells after 72 hrs by crystal violet staining; type: functional; conditions: EMT6, 72 h, read-out: LD50 (the source's name)
[1] = Cytotoxicity against mouse PancO2 cells after 72 hrs by crystal violet staining; type: functional; conditions: read-out: LD50 (the source's name)
[2] = Inhibition of human recombinant Trx1/TrxR assessed as reduction in number of free thiols from reduced insulin after 30 mins by insulin reduction assay
How it was run: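 At least seven compound concentrations. Incubated 30 min at 37 °C, stopped with 8 mM DTNB in 8 M guanidine HCl, A412. IC50 from four-parameter logistic fit. Triplicates, mean ± SD, n ≥ 3.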

[3] = Chemical stability of the compound; type: physicochemical

| SMILES | CC50 (EMT6) [µM] | CC50 [1] [µM] | IC50 [2] [µM] | Stability [3] |
| --- | --- | --- | --- | --- |
| COC(=O)C(CBr)CBr | > 50 | > 50 | 1.2 | – |
| CC(C)C[C@@H](C(=O)NCC(=O)OCc1ccccc1)N(Cc1ccccc1)C(=O)C(CBr)CBr | – | – | > 50 | – |
| C=C(CI)C(=O)N(Cc1ccccc1)[C@@H](CC(C)C)C(=O)NCC(=O)OCc1ccccc1 | > 50 | > 50 | 3.9 | – |
| C=C(CBr)C(=O)OC [METHYL BROMOMETHYL ACRYLATE] | > 50 | > 50 | 0.44 | – |
| COC(=O)C(C)(CBr)CBr | – | – | > 50 | – |
| C=C(CBr)C(=O)N(Cc1ccc(OC)cc1OC)[C@@H](CC(C)C)C(=O)NCC(=O)OCC | > 50 | > 50 | 8.9 | – |
| C=C(C)C(=O)N(Cc1ccccc1)[C@@H](CC(C)C)C(=O)NCC(=O)OCc1ccccc1 | > 50 | > 50 | > 50 | – |
| C=C(CBr)C(=O)N[C@@H](CC(C)C)C(=O)NCC(=O)OCC | > 25 | > 50 | 2.4 | – |
| C=C(COC(=O)c1c(Cl)cccc1Cl)C(=O)OC | > 25 | > 25 | 0.2 | Unstable |
